Shown are actives, neighbours in structure and some others; about 5.1% of the full set was active somewhere.
STAT1 inh: STAT1 signaling inhibition; 200,000 tested, 0.35% active; inhibition, % at 5.5 µM; NIH 3T3 STAT1-luciferase reporter, IFN-gamma, luminescence;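 active means inhibition above a set limit, the mean inhibition across all tested compounds plus 3 SD, cut at about 34% in these data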;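 further: 0% = IFN-gamma with DMSO and 100% = IFN-gamma with 300 µM nifuroxazide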
NF-kB expr up: raises NF-kB expression in human neuronal cells | NF-kB reporter expression; active compounds read high | 190,000 tested, 1.6% active | fold change at 12.5 µM | AID 1239; in the data active means fold change above about 3.3
STAT3 blocker: inhibitors of IL-6 induced STAT3 signaling | U3A cells, IL-6 STAT3-luciferase reporter, luminescence; host cell line lacks STAT1 | inhibition, % at 5.5 µM | 190,000 tested, 0.89% active | AID 862;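 active means inhibition above the mean inhibition across all screened compounds plus 3 SD, cut at about 44% in these data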;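 further: 0% = DMSO only wells and 100% = 100 µM nifuroxazide control wells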
APP 5'UTR act: APP 5'UTR luciferase reporter activation. SH-SY5Y APP 5'UTR luciferase reporter, luminescence; zero percent = DMSO vehicle wells. activation, % at 2 µM. 190,000 tested, 1% active. AID 1276;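 active means activation above a set limit, based on mean plus 3 SD of controls, cut at about 140% in these data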
STAT3 activator: increases IL-6 driven STAT3 reporter signal; 190,000 tested, 0.91% active; AID 871; U3A cells, IL-6 STAT3-luciferase reporter, luminescence; 100% = signal with IL-6 EC80 alone; activation (% of control), % at 5.6 µM;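 active means activation above the screen-wide mean of compound activation plus 3 SD, cut at about 130% in these data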;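 further: 0% = background luminescence of wells with medium and substrate only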
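Material: STAT1-lacking human U3A cells, STAT3 luciferase reporter | Benchmarks: IL-6-only wells as 100% reference | Probe or stimulus: IL-6 (33 ng/mL) | Timing: Compound 1 h, then IL-6 6 h at 37 °C | Detection: Luminescence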
STAT1 act: STAT1 signaling activation; NIH 3T3 STAT1-luciferase reporter, IFN-gamma, luminescence; 100% = IFN-gamma alone, no compound; activation (% of control), % at 5.5 µM; 200,000 tested, 2.6% active; AID 932;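 active means activation above the screen-wide mean activation plus 3 SD, cut at about 130% in these data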;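 further: raw ratio to IFN-gamma control signal so 100% means no change and 0% no light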
Starred values were filed as active, the others as inactive; nt = not tested or not shown.

SMILES | STAT1 inh | NF-kB expr up | STAT3 blocker | APP 5'UTR act | STAT3 activator | STAT1 act
CCN=c1scc(-c2ccc(F)cc2)n1/N=C/c1ccccn1 | -40.8 | 5.02* | 24.2 | 106.9 | 85.1 | 137.6*
CN1C=CC(=C2C(=O)c3ccccc3C2=O)C=C1 | -19.7 | 3.59* | 42.1 | 101.6 | 68.1 | 118.0
COc1ccc(C2=C(Nc3ccc(C)cc3)c3ccccc3C2=O)cc1 | 4.5 | 1.39 | 2.4 | 9.1 | 97.9 | 96.0
CCC(=O)Nc1cccc(NC(=O)c2cc3ccccc3o2)c1 | -52.5 | 2.88 | 8.0 | 88.7 | 96.6 | 147.6*
Cc1cccc(N2CCN(C(=O)N3CCOCC3)CC2)c1C | 1.7 | 1.6 | 12.2 | -4.3 | 91.5 | 96.9
O=C(Nc1nc2ccccc2[nH]1)C1CCCC1 | -43.9 | 0.93 | -3.7 | 88.6 | 107.1 | 136.3*
O=C(CSc1ccc(Cl)cc1)Nc1cccc(-c2nnc(-c3ccco3)o2)c1 | -17.2 | 2.45 | 8.0 | 14.7 | 91.4 | 115.3
O=C(N/N=C/C(Br)=C/c1ccccc1)c1n[nH]c2c1CCC2 | -50.1 | 7.95* | -35.0 | nt | 137.5* | 146.3*
CC(C(=O)NC(=O)NC1CCCCC1)N1CCN(C(c2ccccc2)c2ccccc2)CC1 (configuration not stated) | -1.1 | 1 | -1.3 | -3.6 | 101.3 | 101.0
Cc1ccc(C(=O)Nc2ccc3c(c2)nc2n3CCSC2)cc1 | -52.6 | 5.44* | 20.5 | 168.8* | 85.8 | 148.3*
Cc1sc2ncnc(NCC3CCCO3)c2c1C (configuration not stated) | 19.4 | 0.74 | 26.0 | 7.2 | 80.7 | 82.3
Cc1nnsc1S(=O)(=O)Cc1ccccc1C(F)(F)F | 2.1 | 1.14 | 11.5 | -4.1 | 100.1 | 97.4
CC(C)CCOCC(=O)Nc1cccc(C(=O)O)c1 | -18.7 | 1.95 | 7.1 | 78.5 | 97.7 | 119.0
CSc1nc2ccc(NC(=O)c3ccc(=O)n(C)n3)cc2s1 | -31.8 | 1.33 | 6.3 | 31.6 | 98.5 | 127.4
O=C(N/N=C/c1ccc2c(c1)OCO2)c1ccc2c(c1)OCCO2 | -16.5 | 2.94 | -13.1 | 70.3 | 109.3 | 115.7
C=CCN=C1NN=C(c2ccc3c(c2)OCCO3)CS1 | 63.6* | 1.2 | 89.3* | 58.2 | 25.1 | 40.2
CS(=O)c1ccccc1-c1nc(-c2cccc(Cl)c2)no1 (configuration not stated) | -20.2 | 1.41 | 20.3 | 2.8 | 84.9 | 118.3
Cc1cc(C(=O)Nc2cccc(C(=O)O)c2)oc1C | 55.1* | 7.04* | 87.3* | -1.7 | 30.5 | 49.2
COC(=O)CCC(=O)c1oc2ccc(OC)cc2c1N | -11.9 | 1.75 | 33.2 | -64.1 | 76.8 | 110.9
COc1ccc(N(C)S(=O)(=O)c2cccc(C(=O)OCC(=O)Nc3sc4c(c3C#N)CCCCC4)c2)cc1 | 14.3 | 1.26 | 5.3 | 11.8 | 93.6 | 87.3
CC(C)NC(=S)NNc1nc2ccccc2s1 | -9.1 | 0.9 | -0.4 | 13.3 | 101.6 | 105.9
COCCNC(=O)Cn1cc(C(=S)N2CCOCC2)c2ccccc21 | 2.0 | 1.01 | 3.7 | 11.0 | 98.4 | 95.9
COc1ccc(NC(=O)CSc2ncnc3c2cnn3CCc2ccccc2)cc1 | -2.3 | 1.46 | 45.6* | 2.4 | 66.7 | 102.0
CC1=NN(c2ccccc2)C(=O)/C1=C\c1ccc(Br)s1 | -5.0 | 1.39 | 8.9 | nt | 92.7 | 104.5
O=C(NC(=S)Nc1cccnc1)c1cc2ccccc2o1 | -34.7 | 1.86 | 7.7 | -3.3 | 97.2 | 130.7*
SMILES | STAT1 inh | NF-kB expr up | STAT3 blocker | APP 5'UTR act | STAT3 activator | STAT1 act
CC(C)(C)c1cc(OC(=O)c2ccccc2F)ccc1O | 14.5 | 1.59 | 1.8 | 18.0 | 101.4 | 84.8
c1ccc2c(-c3cc(C4CCNCC4)[nH]n3)cccc2c1 | -4.0 | 0.85 | 6.1 | 9.5 | 98.9 | 103.6
CC(=O)Nc1ccc(-c2cc3ccccc3o2)cc1 | -44.4 | 6.5* | 16.9 | 222.4* | 91.5 | 140.8*
CCSc1nnc(NC(=O)c2ccccc2C)s1 | -43.6 | 2.38 | 5.8 | 56.0 | 100.5 | 137.5*
Cc1cc(C)cc(NC(=O)/C=C/c2ccc([N+](=O)[O-])s2)c1 | 13.1 | 1.07 | -8.4 | -52.6 | 105.8 | 88.1
COC(=O)c1ccc(/C=N/NC(=O)c2cccc(F)c2)cc1 | -33.1 | 2.57 | 16.1 | 98.4 | 94.8 | 129.8*
CCc1c(C(=O)Nc2ccc(OC)cc2)[nH]c(C)c1C(C)=O | -5.2 | 1.11 | -22.9 | 15.5 | 121.8 | 104.8
O=C(Nc1ccccc1Cl)c1cccc(COc2cc(Cl)ccc2Cl)c1 | -31.8 | 1.62 | -12.5 | 24.2 | 110.6 | 129.3*
C=CCN(CC=C)c1cnn(-c2nc3ccccc3[nH]2)c(=O)c1Cl | -23.4 | 2.76 | 23.2 | 141.6* | 79.8 | 121.5
COCCNC(=O)c1c(C)cc(C)cc1C | 0.0 | 1.04 | 5.6 | -2.4 | 97.0 | 97.7
COc1ccc(CCNC(=O)C(=O)N2CCCC2)cc1OC | 13.4 | 1.08 | 10.1 | -3.4 | 95.8 | 86.3
Cc1ccc(CC2S/C(=C(/C#N)C(=O)NCc3ccco3)N(c3ccccc3)C2=O)cc1 (configuration not stated) | 0.4 | 1.02 | 13.8 | 3.7 | 96.5 | 99.6
Cc1cnc(NC(=O)c2ccncc2)s1 | -18.9 | 1.36 | -11.3 | 8.5 | 113.7 | 114.4
Nc1nnc(SCCOc2ccc(Br)cc2)s1 | -29.7 | 1.8 | 5.5 | 0.5 | 96.9 | 127.2
Cc1ccc2nc(SCC(=O)NCc3ccco3)c(C#N)cc2c1 | -5.9 | 2.92 | 13.8 | 137.3* | 92.0 | 105.4
COc1ccc2cc(/C=N/O)c(Cl)nc2c1 | -33.0 | 1.79 | 8.7 | 24.9 | 93.8 | 129.1*
Cn1c(C(=O)NC2CCCCC2)cc2sccc21 | -40.4 | 1.89 | 14.2 | 76.5 | 89.8 | 137.0*
CC(C)(C)N(NC(=O)OCc1ccccc1)C(=O)c1ccccc1Cl | 5.1 | 1.06 | 8.2 | -5.4 | 92.7 | 95.5
Cc1ccc(OCc2ccc(C(=O)O)o2)c([N+](=O)[O-])c1 | 5.6 | 1.25 | 1.6 | 14.5 | 100.6 | 95.0
O=C(c1ccc(COc2ccccc2Cl)o1)N1CCCC1 | 35.1* | 0.82 | 18.9 | -9.1 | 84.3 | 80.0
CCOc1cc(C2NN=C(c3ccccc3)S2)ccc1OCc1ccccc1Cl (configuration not stated) | -40.7 | 3.7* | -0.9 | 18.2 | 107.5 | 136.4*
CCOC(=O)CC(=O)CSc1ncnc2c1cnn2-c1ccccc1 | -47.3 | 3.79* | 10.7 | 45.5 | 94.0 | 143.0*
COC(=O)c1ccc(N=NN2CCCCCC2)cc1 | -40.9 | 4.07* | 28.3 | 106.5 | 78.6 | 137.1*
O=C(N/N=C/c1ccc(Br)s1)c1c[nH]c2ccccc12 | -43.0 | 1.22 | -14.1 | 64.1 | 114.3 | 137.7*
CC(=O)c1sc(NC(=O)c2ccccc2)nc1-c1ccccc1 | -56.2 | 4.92* | 17.3 | 101.2 | 86.6 | 150.5*
N#CCCN(Cc1cccnc1)C(=O)c1sc2cc(F)ccc2c1Cl | 27.2 | 1.03 | 7.8 | 10.8 | 100.6 | 75.2
